Activity calls are given as the source filed them. The rule behind the calls is not given here.

Results on 17 compounds are retold here after ChEMBL document CHEMBL4428038, “Overcoming chloroquine resistance in malaria: Design, synthesis and structure-activity relationships of novel chemoreversal agents” (Eur J Med Chem, 2016).

The test system of test [1] is Plasmodium falciparum. The test is described as follows: Intrinsic antimalarial activity against intermediate chloroquine-resistant Plasmodium falciparum 7G8 isolate MRA-154 harboring CRT SVMNT haplotype mutant assessed as reduction in parasite viability at 500 nM. The format is functional, organism-based.
The subject of test [2] is Plasmodium falciparum. As to the kind of experiment: Intrinsic antimalarial activity against chloroquine-sensitive Plasmodium falciparum HB3 isolate MRA-155 assessed as reduction in parasite viability at 500 nM. In kind it is functional, organism-based.
Test [3] has as its system Plasmodium falciparum. As to the kind of experiment: Intrinsic antimalarial activity against chloroquine/artemisinin-resistant Plasmodium falciparum NHP4773 harboring CRT K76T mutant assessed as reduction in parasite viability at 500 nM. The format is functional, organism-based.
Test [4] has as its system Plasmodium falciparum. The test is described as follows: Intrinsic antimalarial activity against chloroquine-resistant Plasmodium falciparum NHP4559 harboring CRT K76T mutant assessed as reduction in parasite viability at 500 nM. The format is functional, organism-based.
For the next test, the system named is Plasmodium falciparum K1. As to the kind of experiment: Inhibition of CRT CVIET haplotype mutant in Plasmodium falciparum K1 isolate MRA-159 infected in erythrocytes assessed as chloroquine-coumarin probe accumulation at 10 uM after 10 hrs by Hoechst 33342 staining based flow cytometry (reference value: 35.57 +/- 3.84%). The arrangement: scale not given: the % may be the effect or the level left. The format is cell-based. In a few lines: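 Infected erythrocyte cultures at 2.5% hematocrit and 7–12% parasitemia, synchronized to late-ring/early-trophozoite stage, were incubated with chloroquine-coumarin probe plus test agent for 10 h at 37 C. Cells were then washed, resuspended in PBS and read by flow cytometry (405 nm excitation, 450/50 filter). Hoechst-stained duplicate wells set parasitemia. Uptake = % infected erythrocytes fluorescent. Controls: PBS (negative), desipramine and parent compound (positive). ≥3 independent experiments; mean ± SEM.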

Test [5] deals with Plasmodium falciparum. As to the kind of experiment: Intrinsic antimalarial activity against chloroquine-resistant Plasmodium falciparum K1 isolate MRA-159 harboring CRT CVIET haplotype mutant assessed as reduction in parasite viability at 500 nM. In kind it is functional, organism-based.
Test [6] relates to Plasmodium falciparum. The test is described as follows: Intrinsic antimalarial activity against chloroquine-resistant Plasmodium falciparum Dd2 isolate MRA-156 harboring CRT K76T mutant assessed as reduction in parasite viability at 500 nM. In kind it is functional, organism-based.
The test system of test [7] is Plasmodium falciparum. As to the kind of experiment: Intrinsic antimalarial activity against chloroquine/artemisinin-resistant Plasmodium falciparum ARS272 harboring CRT K76T mutant assessed as reduction in parasite viability at 500 nM. In kind it is functional, organism-based.
For test [8], the system named is Plasmodium falciparum. As to the kind of experiment: Intrinsic antimalarial activity against chloroquine-sensitive Plasmodium falciparum 3D7 isolate MRA-102 assessed as reduction in parasite viability at 500 nM. In kind it is functional, organism-based.
Test [9] deals with Plasmodium falciparum. The test is described as follows: Intrinsic antimalarial activity against chloroquine/artemisinin-resistant Plasmodium falciparum ARS233 harboring CRT K76T mutant assessed as reduction in parasite viability at 500 nM. In kind it is functional, organism-based.

As to `CC(C)(C)OC(=O)N1CCCC(N)C1` (stereo not given), the result with Plasmodium falciparum [1], in the test on Plasmodium falciparum [2], in the test on Plasmodium falciparum [3], with Plasmodium falciparum [4], with Plasmodium falciparum [5] and in the test on Plasmodium falciparum [6] was inactive. Further, the outcome in the test on Plasmodium falciparum [7], in the test on Plasmodium falciparum [8] and in the test with Plasmodium falciparum [9] was inactive. Besides, the Activity with Plasmodium falciparum K1 amounted to 52.2%.
As for `O=C1Cc2ccccc2Sc2ccccc21`, the result with Plasmodium falciparum [1], with Plasmodium falciparum [2], in the test with Plasmodium falciparum [3], in the test on Plasmodium falciparum [4], in the test with Plasmodium falciparum [5] and with Plasmodium falciparum [6] was inactive. In addition, the result in the test on Plasmodium falciparum [7], in the test with Plasmodium falciparum [8] and in the test on Plasmodium falciparum [9] was inactive. For the same compound, the Activity in the test with Plasmodium falciparum K1 amounted to 50.7%.
In the case of `O=C1/C(=C/c2ccccc2)N2CCC1CC2`, the result in the test with Plasmodium falciparum [1], with Plasmodium falciparum [2], in the test on Plasmodium falciparum [3], in the test on Plasmodium falciparum [4], in the test on Plasmodium falciparum [5] and in the test with Plasmodium falciparum [6] was inactive. For the same compound, the result in the test on Plasmodium falciparum [7], in the test on Plasmodium falciparum [8] and with Plasmodium falciparum [9] was inactive. Besides, the Activity in the test on Plasmodium falciparum K1 was 39%.
Turning to `CC(C)(C)OC(=O)N1CCN(C2Cc3ccccc3Sc3ccc(Cl)cc32)CC1` (stereo not given), the outcome with Plasmodium falciparum [1], in the test on Plasmodium falciparum [2], in the test on Plasmodium falciparum [3], in the test on Plasmodium falciparum [4], in the test with Plasmodium falciparum [5] and in the test on Plasmodium falciparum [6] was inactive. In addition, the outcome in the test on Plasmodium falciparum [7], in the test on Plasmodium falciparum [8] and with Plasmodium falciparum [9] was inactive. Moreover, the Activity with Plasmodium falciparum K1 came out at 43.4%.
On to `N#CC(CCN1CCN(c2ccc(F)cc2)CC1)(c1ccccc1)c1ccccc1`, for which the outcome in the test with Plasmodium falciparum [1], in the test with Plasmodium falciparum [2], with Plasmodium falciparum [3], with Plasmodium falciparum [4], in the test on Plasmodium falciparum [5] and with Plasmodium falciparum [6] was inactive. The outcome in the test with Plasmodium falciparum [7], in the test with Plasmodium falciparum [8] and in the test with Plasmodium falciparum [9] was inactive. The Activity in the test on Plasmodium falciparum K1 was found to be 49%.
As for `NC(=O)C(CCN1CCN(c2ccc(F)cc2)CC1)(c1ccccc1)c1ccccc1`, the outcome in the test on Plasmodium falciparum [1], in the test with Plasmodium falciparum [2], with Plasmodium falciparum [3], in the test on Plasmodium falciparum [4], with Plasmodium falciparum [5] and in the test with Plasmodium falciparum [6] was inactive. For the same compound, the outcome in the test with Plasmodium falciparum [7], in the test on Plasmodium falciparum [8] and with Plasmodium falciparum [9] was inactive. For the same compound, the Activity in the test with Plasmodium falciparum K1 stood at 57.7%.
For the compound `NC(=O)C(CCN1CCCCC1)(c1ccccc1)c1ccccc1`, the outcome in the test on Plasmodium falciparum [1], with Plasmodium falciparum [2], with Plasmodium falciparum [3], with Plasmodium falciparum [4], in the test with Plasmodium falciparum [5] and in the test with Plasmodium falciparum [6] was inactive. Moreover, the outcome in the test on Plasmodium falciparum [7], with Plasmodium falciparum [8] and in the test on Plasmodium falciparum [9] was inactive. Also, the Activity in the test on Plasmodium falciparum K1 is 63.2%.
As for `CSc1ccc2c(c1)C(=O)Cc1ccccc1S2`, the outcome in the test on Plasmodium falciparum [1], in the test on Plasmodium falciparum [2], in the test with Plasmodium falciparum [3], with Plasmodium falciparum [4], in the test on Plasmodium falciparum [5] and with Plasmodium falciparum [6] was inactive. For the same compound, the outcome in the test on Plasmodium falciparum [7], in the test on Plasmodium falciparum [8] and in the test with Plasmodium falciparum [9] was inactive. The Activity with Plasmodium falciparum K1 was 49.3%.
As to `O=C1Cc2ccccc2Sc2ccc(Cl)cc21`, the result with Plasmodium falciparum [1], in the test with Plasmodium falciparum [2], with Plasmodium falciparum [3], with Plasmodium falciparum [4], in the test on Plasmodium falciparum [5] and with Plasmodium falciparum [6] was inactive. The outcome in the test with Plasmodium falciparum [7], in the test with Plasmodium falciparum [8] and in the test on Plasmodium falciparum [9] was inactive. Also, the Activity in the test on Plasmodium falciparum K1 was found to be 49.1%.
As for `Ic1ccccc1CNCC(c1ccccc1)c1ccccc1`, the outcome with Plasmodium falciparum [1], in the test with Plasmodium falciparum [2], in the test on Plasmodium falciparum [3], in the test with Plasmodium falciparum [4], in the test with Plasmodium falciparum [5] and in the test on Plasmodium falciparum [6] was inactive. Also, the outcome with Plasmodium falciparum [7], in the test with Plasmodium falciparum [8] and with Plasmodium falciparum [9] was inactive. The Activity in the test with Plasmodium falciparum K1 is 50.9%.
For `N#CC(CCN1CCC(O)CC1)(c1ccccc1)c1ccccc1`, the result in the test on Plasmodium falciparum [1], in the test with Plasmodium falciparum [2], in the test with Plasmodium falciparum [3], in the test on Plasmodium falciparum [4], with Plasmodium falciparum [5] and in the test with Plasmodium falciparum [6] was inactive. The result with Plasmodium falciparum [7], with Plasmodium falciparum [8] and in the test on Plasmodium falciparum [9] was inactive. The Activity in the test with Plasmodium falciparum K1 came out at 63.9%.
As to `N[C@@H]1C2CCN(CC2)[C@@H]1Cc1ccccc1` (relative stereo), the result with Plasmodium falciparum [1], with Plasmodium falciparum [2], with Plasmodium falciparum [3], in the test with Plasmodium falciparum [4], with Plasmodium falciparum [5] and in the test on Plasmodium falciparum [6] was inactive. Besides, the outcome in the test on Plasmodium falciparum [7], with Plasmodium falciparum [8] and in the test on Plasmodium falciparum [9] was inactive. Besides, in the test with Plasmodium falciparum K1, the Activity is 40.1%.
On to `NCC(CCN1CCN(c2ccc(F)cc2)CC1)(c1ccccc1)c1ccccc1`, for which the result with Plasmodium falciparum [1], in the test on Plasmodium falciparum [2], with Plasmodium falciparum [3], in the test with Plasmodium falciparum [4], in the test with Plasmodium falciparum [5] and with Plasmodium falciparum [6] was inactive. In addition, the outcome in the test with Plasmodium falciparum [7], in the test with Plasmodium falciparum [8] and in the test on Plasmodium falciparum [9] was inactive. Moreover, the Activity with Plasmodium falciparum K1 is 60.5%.
Regarding `CC(C)(C)OC(=O)NC1CCN(CCC(C#N)(c2ccccc2)c2ccccc2)CC1`, the result in the test with Plasmodium falciparum [1], in the test on Plasmodium falciparum [2], in the test on Plasmodium falciparum [3], in the test on Plasmodium falciparum [4], with Plasmodium falciparum [5] and in the test on Plasmodium falciparum [6] was inactive. In addition, the outcome in the test on Plasmodium falciparum [7], with Plasmodium falciparum [8] and in the test on Plasmodium falciparum [9] was inactive. Besides, the Activity in the test on Plasmodium falciparum K1 stood at 38.8%.
As to `NCC(CCN1CCC(N)CC1)(c1ccccc1)c1ccccc1`, the result with Plasmodium falciparum [1], in the test on Plasmodium falciparum [2], in the test with Plasmodium falciparum [3], in the test on Plasmodium falciparum [4], in the test on Plasmodium falciparum [5] and in the test with Plasmodium falciparum [6] was inactive. The outcome with Plasmodium falciparum [7], with Plasmodium falciparum [8] and with Plasmodium falciparum [9] was inactive. Further, the Activity in the test with Plasmodium falciparum K1 turned out to be 58.9%.
As to `O=C1C2CCN(CC2)C1C(c1ccccc1)c1ccccc1` (stereo not given), the outcome in the test on Plasmodium falciparum [1], in the test on Plasmodium falciparum [2], in the test on Plasmodium falciparum [3], with Plasmodium falciparum [4], in the test with Plasmodium falciparum [5] and in the test with Plasmodium falciparum [6] was inactive. Moreover, the result in the test with Plasmodium falciparum [7], in the test on Plasmodium falciparum [8] and in the test with Plasmodium falciparum [9] was inactive. Further, in the test with Plasmodium falciparum K1, the Activity stood at 49%.
For `NC(=O)C(CCN1CCC(O)CC1)(c1ccccc1)c1ccccc1`, the result in the test with Plasmodium falciparum [1], in the test with Plasmodium falciparum [2], in the test on Plasmodium falciparum [3], with Plasmodium falciparum [4], with Plasmodium falciparum [5] and in the test with Plasmodium falciparum [6] was inactive. For the same compound, the result in the test with Plasmodium falciparum [7], in the test with Plasmodium falciparum [8] and with Plasmodium falciparum [9] was inactive. The Activity in the test on Plasmodium falciparum K1 was found to be 51.3%.
